The test system of series [1] is MDA-MB-231. Put plainly: Induction of autophagy in human MDA-MB-231 cells assessed as reduction in expression of p62 at 20 umol/L incubated for 24 hrs by Western blot analysis. The following applies: dose 20.0 µmol/L. Format: functional, cell-based. On the technique in general: Immunoblotting shows a protein as a band on a membrane.
In series [2] the target is Histone-lysine N-methyltransferase EZH2 (Homo sapiens) (UniProt Q15910). Put plainly: Inhibition of EZH2 in human HepG2 cells assessed as reduction in H3K27-me3 level at 20 umol/L incubated for 72 hrs by Western blot analysis. As to conditions: dose 20.0 µmol/L. Format: cell-based.
Series [3] has as its system MDA-MB-231. Put plainly: Induction of apoptosis in human MDA-MB-231 cells assessed as induction of cleavage of PARP at 10 to 20 umol/L incubated for 72 hrs by Western blot analysis. The following applies: dose 10-20 µmol/L. Format: functional, cell-based.
Series [4] has as its system MDA-MB-231. The experiment in a line: Induction of autophagy in human MDA-MB-231 cells assessed as change in total LAMP2 expression at 20 umol/L measured after 24 hrs in presence of bafilomycin A1 by Western blot analysis. It counts as toxicity, cell-based. The following applies: mda-mb-231, 24 h, 20 µM, dose 20 µmol/L.
Series [5] has as its system MDA-MB-231. Put plainly: Induction of autophagy in human MDA-MB-231 cells assessed as induction of LC3-II accumulation at 10 to 20 umol/L incubated for 24 hrs by Western blot analysis. It counts as functional, cell-based. As to conditions: dose 10-20 µmol/L.
The subject of series [6] is HepG2. The experiment in a line: Cytotoxicity against human HepG2 cells assessed as effect on cell viability after 72 hrs by MTT analysis. It counts as functional, cell-based. A digest of the protocol:
(§1)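 Cells in DMEM with 10% FBS at 37°C, 5% CO2, plated in 96-well plates and drug-treated for 72 h. MTT 0.5 mg/ml added for 4 h, formazan dissolved in DMSO, absorbance read at 550 nm. Means and SDs; Student's t-test.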

The test system of series [7] is MDA-MB-231. Put plainly: Cytotoxicity against human MDA-MB-231 cells assessed as cell viability at 5 umol/L after 72 hrs by MTT analysis relative to control. The following applies: MDA-MB-231, 72 h, dose 5 µmol/L, read-out: Activity. Format: functional. A digest of the protocol: as §1
Series [8] deals with MDA-MB-231. Put plainly: Induction of apoptosis in human MDA-MB-231 cells assessed as induction of cleavage of caspase-3 at 10 to 20 umol/L incubated for 72 hrs by Western blot analysis. The following applies: dose 10-20 µmol/L. It counts as functional, cell-based.
Series [9] has as its system HepG2. The experiment in a line: Cytotoxicity against human HepG2 cells assessed as effect on cell viability incubated for 72 hrs by MTT analysis. It counts as functional, cell-based. A digest of the protocol:
as §1

The target of series [10] is Histone-lysine N-methyltransferase EZH2 (Homo sapiens) (UniProt Q15910). Put plainly: Inhibition of EZH2 in human A549 cells assessed as reduction in H3K27-me3 level at 20 umol/L incubated for 72 hrs by Western blot analysis. It counts as cell-based. As to conditions: dose 20.0 µmol/L.
Series [11] concerns MDA-MB-231. The experiment in a line: Induction of autophagy in human MDA-MB-231 cells assessed as change in total LAMP2 expression at 20 umol/L measured after 24 hrs by Western blot analysis. It counts as toxicity, cell-based. As to conditions: mda-mb-231, 24 h, 20 µM, dose 20 µmol/L.
Series [12] relates to HepG2. The experiment in a line: […] in human HepG2 cells assessed as induction of LC3-II accumulation at 10 to 20 umol/L measured after 24 hrs in presence of bafilomycin A1 by Western blot analysis. Format: functional, cell-based. The following applies: dose 10-20 µmol/L. A digest of the protocol: (§2)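 A549 and HepG2 cells drug-treated with or without bafilomycin A1. Lysates made in Tris pH 7.5/NP-40 buffer with protease and phosphatase inhibitors, 25–50 μg run on 7–12% SDS-PAGE, probed for LC3B, ECL detection.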

Series [13] relates to A549. The experiment in a line: […] in human A549 cells assessed as induction of LC3-II accumulation at 10 to 20 umol/L measured after 24 hrs in presence of bafilomycin A1 by Western blot analysis. It counts as functional, cell-based. As to conditions: dose 10-20 µmol/L. The method, boiled down:
as §2

Series [14] relates to MDA-MB-231. The experiment in a line: Cytotoxicity against human MDA-MB-231 cells assessed as reduction in cell viability at >5 umol/L after 72 hrs by MTT analysis. It counts as functional, cell-based. The following applies: dose > 5.0 µmol/L. A digest of the protocol: as §1
The subject of series [15] is HepG2. The experiment in a line: Potentiation of sorafenib-induced anticancer activity in human HepG2 cells assessed as increase in cleaved PARP expression at 10 umol/L measured after 72 hrs by Western blot analysis. It counts as functional, cell-based. The following applies: dose 10.0 µmol/L. The method, boiled down: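 HepG2 cells given 5 μmol/l sorafenib, with or without 10 μmol/l compound, for 72 h. Whole-cell lysates immunoblotted for PARP1, LC3B and β-actin.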

The target of series [16] is Histone-lysine N-methyltransferase EZH2 (Homo sapiens) (UniProt Q15910). The experiment in a line: Inhibition of EZH2 in human MDA-MB-231 cells assessed as reduction in H3K27-me3 level at 20 umol/L incubated for 72 hrs by Western blot analysis. The following applies: dose 20.0 µmol/L. Format: cell-based.
Series [17] has as its system A549. The experiment in a line: […] in human A549 cells assessed as induction of LC3-II accumulation at 10 to 20 umol/L measured after 24 hrs by Western blot analysis. It counts as functional, cell-based. As to conditions: dose 10-20 µmol/L. The method, boiled down: as §2
Series [18] deals with HepG2. Put plainly: Potentiation of sorafenib-induced anticancer activity in human HepG2 cells at 10 umol/L measured after 72 hrs by MTT assay. As to conditions: dose 10.0 µmol/L. Format: functional, cell-based. A digest of the protocol:
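HepG2 cells given a range of sorafenib doses, with or without 10 μmol/l compound, for 72 h. Viability by MTT (0.5 mg/ml, 4 h, DMSO, A550). Student's t-test against untreated cells.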
(Formazan colour is commonly taken as a measure of viable cells.)

The subject of series [19] is HepG2. The experiment in a line: […] in human HepG2 cells assessed as induction of LC3-II accumulation at 10 to 20 umol/L measured after 24 hrs by Western blot analysis. Format: functional, cell-based. The following applies: dose 10-20 µmol/L. The method, boiled down: as §2
In series [20] the test system is HepG2. Put plainly: Anticancer activity in human HepG2 cells assessed as inhibition of EZH2 expression measured after 24 hrs by Western blot analysis. It counts as functional, cell-based. The following applies: dose 2.5-10 µmol/L. A digest of the protocol: (§3)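 HepG2 cells given 2.5–10 μmol/l sorafenib for 24 h; whole-cell lysates immunoblotted for EZH2, LC3B and GAPDH, with ECL detection.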

The test system of series [21] is HepG2. Put plainly: Induction of autophagy in human HepG2 cells assessed as accumulation of LC3-II at 10 umol/L measured after 24 hrs by Western blot analysis. It counts as functional, cell-based. As to conditions: dose 10.0 µmol/L. The method, boiled down: as §3

SMILES strings stand for the structures. Active and inactive are the calls of the source. The calls are words filed in the database; no cut-off is given here.

Chain of Histone-lysine N-methyltransferase EZH2 (Homo sapiens) (Q15910 whole entry, looked up): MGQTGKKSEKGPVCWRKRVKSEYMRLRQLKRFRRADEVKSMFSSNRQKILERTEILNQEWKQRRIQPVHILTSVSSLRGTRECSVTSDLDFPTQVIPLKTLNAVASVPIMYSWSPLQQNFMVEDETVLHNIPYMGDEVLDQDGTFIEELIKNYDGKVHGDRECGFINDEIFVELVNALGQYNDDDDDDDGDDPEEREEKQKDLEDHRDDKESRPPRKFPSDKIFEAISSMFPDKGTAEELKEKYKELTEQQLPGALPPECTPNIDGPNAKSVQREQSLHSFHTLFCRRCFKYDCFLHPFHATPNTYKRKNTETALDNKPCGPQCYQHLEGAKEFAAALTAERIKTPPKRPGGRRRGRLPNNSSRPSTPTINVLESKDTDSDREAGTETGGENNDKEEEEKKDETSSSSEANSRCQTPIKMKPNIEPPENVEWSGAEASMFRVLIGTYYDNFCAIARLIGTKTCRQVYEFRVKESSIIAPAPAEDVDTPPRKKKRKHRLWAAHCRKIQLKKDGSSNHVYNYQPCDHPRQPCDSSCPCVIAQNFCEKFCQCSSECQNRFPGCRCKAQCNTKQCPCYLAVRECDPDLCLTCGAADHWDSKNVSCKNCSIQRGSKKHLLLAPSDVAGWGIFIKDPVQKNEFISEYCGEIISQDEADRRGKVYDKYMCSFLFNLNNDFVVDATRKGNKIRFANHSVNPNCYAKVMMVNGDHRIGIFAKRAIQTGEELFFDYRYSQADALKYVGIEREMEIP

For `Nc1nccc2c1ncn2[C@@H]1C=C(CO)[C@@H](O)[C@H]1O`, the result in the series with MDA-MB-231 [1], in the series with MDA-MB-231 [3], in the series on HepG2 [6] and in the series with HepG2 [9] was Active. In addition, the inhibition result in [2], in [10] and in series [16] was “Active” in each case. In addition, the Activity result in the series on MDA-MB-231 [4] and in the series with MDA-MB-231 [11] was “Non-Toxic” in each case. Moreover, the outcome in the series on MDA-MB-231 [5], in the series on MDA-MB-231 [8], in the series with HepG2 [12], with A549 [13], in the series with MDA-MB-231 [14] and in the series with HepG2 [15] was inactive. For the same compound, the result in the series with A549 [17], with HepG2 [18] and in the series with HepG2 [19] was inactive. Moreover, the viability at 5 µM in the series on MDA-MB-231 [7] amounted to 67%.

Regarding `CNC(=O)c1cc(Oc2ccc(NC(=O)Nc3ccc(Cl)c(C(F)(F)F)c3)cc2)ccn1`, the inhibition entry in the series with HepG2 [20] is “Active”. Also, the result in the series on HepG2 [21] was Active.

The record behind these values is ChEMBL document CHEMBL5712884, “S-Adenosyl-L-methionine-competitive inhibitors of the histone methyltransferase EZH2 induce autophagy and enhance drug sensitivity in cancer cells” (Anticancer Drugs, 2015).
